# Screens deposited in PubChem by several laboratories.
# The full list was thinned out, with hits kept by preference.
# L major viab: Leishmania major promastigote growth inhibition | Leishmania major promastigotes, resazurin fluorescence viability | inhibition, % at 10 µM | AID 1063 | 9% of 200,000 active; in the data active = inhibition above about 50%;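 note: promastigotes grown with compound for 44 hours at 28 °C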
# T cruzi inh: blocks replication of Trypanosoma cruzi | T. cruzi beta-gal in NIH3T3, luminescence, 90 h | inhibition, % (concentration not given with the values) | 1.4% of 300,000 active | AID 1885;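 active = mean inhibition across valid replicates above about 55%, limit read from the data; inconclusive = mean below that limit but half or more replicates reach it; inactive = mean below it, under half of replicates reach it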;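 note: signal also drops with host cell toxicity which is not excluded here; 0% = plate median of DMSO wells and 100% = zero luminescence signal; higher percent means less beta-gal luminescence so fewer parasites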
#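 System: NIH/3T3 fibroblasts plus reporter T. cruzi. Medium: DMEM plus 2% FBS. Probe or stimulus: 5000 reporter trypomastigotes per well. Compound: single 50 nL compound addition per well in DMSO. Incubation: co-culture of at least 90 h after 3 h attachment. Detection: GalScreen β-gal luminescence, detergent lysis, 60 min. Evaluation: parasite load inhibition, %.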
# Calb FLC: C. albicans growth modulation with fluconazole. C. albicans CaCi-2 + fluconazole, Alamar Blue growth, 48 h. growth inhibition, % (no concentration beside the values). 0.57% of 300,000 active;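 active = growth inhibition above about 58% in most replicates, limit read from the data, passing the limit was not always enough; inconclusive = exactly half the replicates above a set limit; inactive = most replicates below a set limit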;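 note: all wells also contain fluconazole at 8 µg/ml as a sub-toxic cotreatment; 0% = median of DMSO wells and 100% = median of geldanamycin control wells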
# PolyA inhibitor: yeast polyadenylation inhibition; S. cerevisiae SKY197-pL101 polyadenylation reporter, beta-gal luminescence; efflux-impaired pdr1/pdr3 knockout yeast; score 100 = 6 SD above DMSO; activity score, % at 12 µM; 0.02% of 300,000 active;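 active = lowest replicate activity score at least 50, where 100 means six control SD above control mean; inconclusive = lowest score under 50 but half or more replicates reach 50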;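 note: yeast exposed to compound for 9 h at 30 °C; higher score means more reporter readthrough which indicates perturbed polyadenylation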
# NLRP3 yeast inh: blocks the NALP3 inflammasome reconstituted in yeast; Yeast reconstituted NLRP3/ASC/caspase-1, beta-gal luminescence, 24 h; inhibition, % at 10 µM; 0.39% of 330,000 active;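 active = inhibition of 50% or more; inactive = inhibition below 50%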;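 note: plate controls were induced DMSO wells for no effect and uninduced yeast grown without galactose for full effect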
# NALP1 inh: NALP1 inhibition; 0.61% of 280,000 active; S. cerevisiae NALP1/ASC/caspase-1 growth, X-gal OD620, 72 h; inhibition, % at 10 µM; in the data active = inhibition mostly above about 24%, no sharp cut-off; inactive = mostly below about 32%
# * hit, by the source's call; ? = inconclusive; . = no result given.
SMILES,L major viab,T cruzi inh,Calb FLC,PolyA inhibitor,NLRP3 yeast inh,NALP1 inh
CC(Sc1nc(-c2ccc(F)cc2)cs1)C(=O)Nc1ccc(Cl)cn1 (configuration not stated),61*,-11,0,33,-9,.
Cc1ccc(Cn2ncc(Cl)c(Cl)c2=O)cc1,60*,-6,-12,1,-3,30
COc1ccc(-c2nc(-c3ccccc3)c(-c3cc([N+](=O)[O-])ccc3C)[nH]2)cc1O,32,-7,25,-17,-3,3
O=C(CCSc1ccc(Cl)cc1)c1cccs1,70*,38,2,13,-18,31
CC(C)c1nc(N2CCN(C(=O)c3ccco3)CC2)c2c3c(sc2n1)CCCC3,38,30,89*,-2,9,-6
Cc1cccc(NC(=O)CSc2nc(N)c(NC(=O)c3cccs3)c(=O)[nH]2)c1C,-8,1,5,-6,-7,22
Cc1ccc(C(C(=O)NC2CCCCC2)N(Cc2ccco2)C(=O)Cn2cnc3ccccc32)cc1 (configuration not stated),60*,17,-5,16,-9,-3
Nc1nonc1-n1nnc(C(=O)N/N=C/c2ccc(Br)cc2)c1CSC1=NCCS1,13,1,2,-9,8,25
COc1ccccc1CN(C)C(=O)C(NC(=O)Cc1cccc2ccccc12)C(C)C (configuration not stated),.,6,-4,-1,7,13
CCCc1nnc(SCC(=O)N2CCCCC2C)n1CCOC (configuration not stated),8,-3,-3,-1,5,24*
CC1CN(C(=O)Nc2ccc(F)cc2)C2(CCCCCC2)O1 (configuration not stated),-3,-2,10,8,3,7
COc1ccc(CN(Cc2ccccn2)S(=O)(=O)c2ccc(-n3cnnn3)c(OC)c2)cc1,80*,25,10,1,6,-13
OCC[C@@H]1C[C@@H](O)[C@H](O)[C@]2(CCc3ccccc3O2)O1,.,-4,7,1,5,34
COc1ccc(-c2n[nH]c(C)c2-c2cnn(-c3ccccc3)c2)c(O)c1C,67*,1,22,-19,9,8
COc1ccc(-c2csc3nc(-c4cccnc4)nc(N4CCC(C(N)=O)CC4)c23)cc1OC,19,24,27,-3,7,23
O=C1c2cccc3cccc(c23)C(=O)N1CCc1ccccc1,3,-27,-2,-41,30,9
Cc1ccc(NC(=O)Cn2sc3nc(C)cc(C)c3c2=O)c(Cl)c1,.,?,7,-7,18,-19
COc1ccc(C(=O)CSc2nnc(CN3CCCCC3)n2-c2ccc(F)cc2)cc1OC,90*,10,6,14,7,.
CCOC(=O)C1=C(O)/C(=C/c2ccc(OCC(=O)O)c(OCC)c2)SC1=Nc1ccc(C)cc1,4,10,70,2,2,1
CC(=O)C1=C(C)Nc2ncnn2C1c1ccccc1F (configuration not stated),.,-7,-2,1,-1,0
N#Cc1nc(COc2ccc(Br)cc2)oc1N1CCCCCC1,-2,33,-4,-4,27,-2
CCOC(=O)N1CCN(CCC(=O)Nc2ccc(Br)c(C)c2)CC1,85*,24,-8,-3,-2,1
O=S(=O)(c1cccs1)N1CCN(C/C=C/c2ccccc2)CC1,9,9,-13,4,0,14
COc1cccc2cccc(/C=N/n3cnnc3)c12,-4,18,14,18,9,-6
O=C(Cn1ncn2c(cc3ccccc32)c1=O)NCCCc1ccccc1,.,-14,-4,-2,-4,8
Cc1ccc(Cn2c(C(=O)NCCCN3CCOCC3)cc3sccc32)cc1,87*,16,15,-8,9,37
COc1ccc(CC(=O)Nc2ccc(C(=O)NCC(C)C)cc2)cc1,54*,13,-14,-16,10,20
